Source: PubChem (several laboratories)
CYP2C19 act: activators of human cytochrome P450 2C19 | P33261 | recombinant CYP2C19, luciferin-H EGE luminescence; stronger effect = higher value; 0 = fully inhibited enzyme, 1 = untreated enzyme | activation factor at 5 µM | 96,000 tested, under 10 active | AID 1025;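 active means activation factor of at least 2 at 5 µM in the primary screen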;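 further: 0 = wells with 2.5 mM tranylcypromine and 1 = vehicle-only wells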
CYP2C9 activ: CYP2C9 (human) activation; P11712; recombinant CYP2C9, luciferin-H conversion, luminescence; stronger effect = higher value; factor 1 = untreated enzyme, 0 = blocked; activation factor at 5 µM; 96,000 compounds, 1.4% hits; AID 1024;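 active means activation factor of 2 or more for CYP2C9 at a 5 µM dose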;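 further: 0 = sulfaphenazole-blocked wells and 1 = vehicle-only wells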
Target sequence (P11712 whole entry, looked up): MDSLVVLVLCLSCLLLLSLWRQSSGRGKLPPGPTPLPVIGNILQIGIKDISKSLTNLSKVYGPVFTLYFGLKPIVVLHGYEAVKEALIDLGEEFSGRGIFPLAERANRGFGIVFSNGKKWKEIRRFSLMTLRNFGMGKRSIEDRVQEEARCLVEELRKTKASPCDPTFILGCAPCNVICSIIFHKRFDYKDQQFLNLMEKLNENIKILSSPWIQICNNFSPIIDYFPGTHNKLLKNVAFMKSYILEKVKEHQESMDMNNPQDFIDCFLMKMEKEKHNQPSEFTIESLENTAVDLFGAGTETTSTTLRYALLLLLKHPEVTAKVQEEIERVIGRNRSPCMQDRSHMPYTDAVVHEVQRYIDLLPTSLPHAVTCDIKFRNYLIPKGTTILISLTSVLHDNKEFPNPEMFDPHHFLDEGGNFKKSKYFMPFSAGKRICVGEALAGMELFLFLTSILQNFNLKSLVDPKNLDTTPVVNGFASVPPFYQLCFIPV
CYP2C9 inhib: inhibitors of human CYP2C9 | P11712 | CYP2C9 Supersomes, luciferin-H conversion, luminescence | inhibition, % at 5 µM | 96,000 compounds, 20% hits | AID 777;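 active means blocking of liver enzyme CYP2C9 beyond about 50% at 5 µM, limit read from the data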
Cav3 T inh: human Cav3.2 channel inhibition, primary screen. O95180. Cav3.2-expressing cells, Fluo-4 calcium fluorescence FDSS; stronger effect = lower value. B-score at 10 µM. 100,000 compounds, 4% hits;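 active means single-dose well whose peak fluorescence ratio is a statistical outlier from its plate by either plate-standardised score or position-corrected B-score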
HIV Rev-RRE inh: HIV Rev-RRE protein-RNA interaction inhibition; Rev peptide-RRE RNA binding, FRET; inhibition, % at 8 µM; 97,000 compounds, 0.79% hits; AID 704;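 active means inhibition above the screen-wide mean plus 3 SD, cut at about 35% in these data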;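 further: 0% = median DMSO wells and 100% = median Neomycin B control wells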
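Assay system: labelled RRE RNA duplex and labelled Rev peptide / Medium: HEPES pH 7.5 salt buffer with EDTA / Reagent: labelled Rev peptide / Schedule: 5 + 15 min at 25 °C / Signal: FRET, excitation 480 nm, emission 540 nm donor and 671 nm acceptor / Benchmarks: DMSO and neomycin B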
CYP2C19 inhib: human CYP2C19 inhibition | P33261 | CYP2C19 Supersomes, luciferin-H EGE luminescence, 30 min | inhibition, % at 5 µM | 96,000 compounds, 21% hits;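 active means CYP2C19 inhibition above a set limit at 5 µM in the primary screen, cut at about 50% in these data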;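 further: plate controls were negative control wells for no effect and 2.5 mM tranylcypromine positive control for full effect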
Active calls of the source: *; x = not tested or not shown; [ ] = remark or other dose. Shown are actives, neighbours in structure and some others; about 27% of the full set was active somewhere.

SMILES	CYP2C19 act	CYP2C9 activ	CYP2C9 inhib	Cav3 T inh	HIV Rev-RRE inh	CYP2C19 inhib
O=C(Cn1nnc(-c2cccs2)n1)N1CCc2ccccc2C1	0.8	1.1	-5.6	x	6.1	19.0
c1ccc2nc(-c3nc4ccccc4o3)ccc2c1	0.3	0.6	42.7	-0.804	x	71.3*
Cc1cc2cc(CN(Cc3ccc4c(c3)OCO4)Cc3nnnn3C3CCCC3)c(=O)[nH]c2cc1C	0.9	1	-0.2	-0.692	3.7	5.2
CC(=O)c1cccc(NC(=O)NCCS(C)=O)c1 (stereo unspecified)	1.1	1.1	-11.1	0.422	6.5	-14.0
CCn1c(=O)cc(C(=O)OC)sc1=Nc1ccc(F)c(F)c1	0	0.3	75.0*	-0.188	11.5	98.5*
O=S(=O)(c1ccc2oc3ccc(S(=O)(=O)N4CCCCC4)cc3c2c1)N1CCCCC1	1	0.3	65.5*	-3.35	4.6	4.7
O=C(NCc1cccs1)C1CCN(c2nccs2)CC1	0.2	0.4	55.6*	-0.172	9.8	84.3*
CCCCOC(=O)CSc1nc2c(cc1C#N)C(=O)CC(C)(C)C2	0.5	0.4	64.0*	-1.62	8.9	49.0
COC(=O)C(CC(=O)c1ccc(Br)cc1)n1ccnc1 (stereo unspecified)	0	0.2	80.8*	1.67	3.5	95.5*
Clc1ccc(NC2=NCCCCC2)cc1	0.9	1.1	-14.2	0.477	5.5	8.0
Cc1c(CN2CCCCC2)c(O)n(CCCO)c(=O)c1C#N	1.1	1.2	-21.3	-0.0814	34.7	-14.9
CCOC(=O)Cc1nnc(NC(=O)CSc2ccc(Cl)cc2)s1	1	0.6	36.2	0.0462	3.3	0.9
NC(=O)c1ccsc1NC(=O)COC(=O)C1CCCN1C(=O)c1cccs1 (stereo unspecified)	0.3	0.3	72.3*	0.822	4.6	72.4*
CCCn1c(O)c(CN2CCCCC2)c(C)c(C#N)c1=O	1.1	0.4	63.2*	1.37	24.2	-8.3
O=C(c1cccc(-n2cnnn2)c1)N1CC=C(c2ccccc2)CC1	0.6	0.7	32.6	-4.65*	0.0	44.2
CCOC(=O)c1ccc(CC(=O)c2ccc(O)cc2O)o1	0.5	0.6	41.0	-1.05	18.6	46.9
Cc1ccccc1OCC(=O)NC1=NCCS1	0.5	0.6	38.4	-0.461	8.5	51.3*
CCOC(=O)CSc1nnc(CNC(=O)c2ccc(OC)cc2)n1C1CCCCC1	0.2	0.9	14.9	1.8	1.1	75.1*
Cc1ccccc1/C(N)=N/OC(=O)/C=C/c1ccccc1	1	1.2	-20.7	-1.06	9.9	3.8
COc1ccc(-c2nc(C#N)c(NC(C)C)o2)cc1	0.1	1	-1.2	-0.639	-1.1	85.9*
CCOCCCn1c(=N)c(C(=O)Nc2cc(C)on2)cc2c(=O)n3ccccc3nc21	x	x	x	x	4.3	x
CC(=O)Oc1ccc(-c2csc(Nc3cccnc3)n2)cc1	0.8	1	-2.8	-0.421	2.8	15.5
COc1ccc(S(=O)(=O)N(C)CC(=O)NCc2cccnc2)cc1Cl	0.5	1.7	-65.2	-0.867	5.0	53.9*
O=C(NCc1ccccc1)C1CC2CCCC(C1)C2=O (stereo unspecified)	1	1.1	-7.9	-0.533	-0.4	-4.1
CCN(C(=O)CSc1nc(-c2ccccc2)c(-c2ccccc2)[nH]1)C1CCS(=O)(=O)C1 (stereo unspecified)	0.9	0.6	40.1	0.512	1.7	5.5
Cc1nc(-c2ccccn2)sc1C(=O)Nc1ccc(F)cc1	0.9	2.1*	-114.2	-1.22	6.8	9.5
CC(C)(C)c1ccc(S(=O)(=O)N2CCCC2C(=O)NC2=NCCS2)cc1 (stereo unspecified)	0.9	0.2	75.6*	-0.79	1.5	8.3
